From ChEMBL document CHEMBL3616442, “Unconventional Knoevenagel-type indoles: Synthesis and cell-based studies for the identification of pro-apoptotic agents” (Eur J Med Chem, 2015)

Experiments:
SF-268 = assay: Growth inhibition of human SF268 cells after 48 hrs by sulforhodamine B assay; format: functional; settings: SF-268, 48 h
HCT-116 = assay: Growth inhibition of human HCT116 cells after 48 hrs by sulforhodamine B assay; format: functional; settings: HCT-116, 48 h
In short: (§1)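 NCI 60-cell-line screen. Compounds tested at five 10-fold dilutions from 10^-4 to 10^-8 M. Cells exposed for the last 48 h of a 72 h incubation, growth estimated by sulforhodamine B protein assay. GI50 is the concentration giving 50% growth inhibition. Values beyond the tested range are expressed as greater or lesser than the extreme concentration.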

[1] = Growth inhibition of human LOXIMVI cells after 48 hrs by sulforhodamine B assay; format: functional; settings: LOX IMVI; in short: as §1
M14 = assay: Growth inhibition of human M14 cells after 48 hrs by sulforhodamine B assay; format: functional; settings: M14, 48 h; in short: as §1
IGROV-1 = assay: Growth inhibition of human IGROV1 cells after 48 hrs by sulforhodamine B assay; format: functional; settings: IGROV-1, 48 h; in short: as §1
MDA-MB-468 = assay: Growth inhibition of human MDA-MB-468 cells after 48 hrs by sulforhodamine B assay; format: functional; settings: MDA-MB-468, 48 h; in short: as §1
NCI-H226 = assay: Growth inhibition of human NCI-H226 cells after 48 hrs by sulforhodamine B assay; format: functional; settings: NCI-H226, 48 h; in short: as §1
[2] = Growth inhibition of human SF539 cells after 48 hrs by sulforhodamine B assay; format: functional; settings: SF-539, 48 h
[3] = Growth inhibition of human HOP92 cells after 48 hrs by sulforhodamine B assay; format: functional; settings: HOP-92, 48 h; in short: as §1
A549 = assay: Growth inhibition of human A549 cells after 48 hrs by sulforhodamine B assay; format: functional; settings: A549, 48 h; in short: as §1
NCI-H23 = assay: Growth inhibition of human NCI-H23 cells after 48 hrs by sulforhodamine B assay; format: functional; settings: NCI-H23, 48 h; in short: as §1
[4] = Growth inhibition of human RPMI8226 cells after 48 hrs by sulforhodamine B assay; format: functional; settings: RPMI-8226, 48 h
MDA-MB-231 = assay: Growth inhibition of human MDA-MB-231 cells after 48 hrs by sulforhodamine B assay; format: functional; settings: MDA-MB-231, 48 h; in short: as §1
[5] = Growth inhibition of human SF295 cells after 48 hrs by sulforhodamine B assay; format: functional; settings: SF-295, 48 h
786-0 = assay: Growth inhibition of human 786-0 cells after 48 hrs by sulforhodamine B assay; format: functional; settings: 786-0, 48 h; in short: as §1
NCI-H322M = assay: Growth inhibition of human NCI-H322M cells after 48 hrs by sulforhodamine B assay; format: functional; in short: as §1
U-251 = assay: Growth inhibition of human U251 cells after 48 hrs by sulforhodamine B assay; format: functional; settings: U-251, 48 h
SK-OV-3 = assay: Growth inhibition of human SKOV3 cells after 48 hrs by sulforhodamine B assay; format: functional; settings: SK-OV-3, 48 h
[6] = Growth inhibition of human NCI-ADR-RES cells after 48 hrs by sulforhodamine B assay; format: functional; in short: as §1
OVCAR-4 = assay: Growth inhibition of human OVCAR4 cells after 48 hrs by sulforhodamine B assay; format: functional; settings: OVCAR-4, 48 h; in short: as §1
MT4 = assay: Antiproliferative activity against human MT4 cells after 96 hrs by MTT assay; format: functional, cell-based; settings: MT4, 96 h
In short: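 Exponentially growing MT-4 cells (CD4+ human T-cells carrying integrated HTLV-1 genome), seeded at 1×10^5 cells/mL in RPMI-1640 with 10% FCS and antibiotics. Serial dilutions of compound (DMSO stock 100 mM, diluted in medium), 37 °C, 5% CO₂, 96 h. Viability read by MTT. 50% inhibition versus untreated controls by linear regression. Mean ± SD of three independent determinations.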

NCI-H460 = assay: Growth inhibition of human NCI-H460 cells after 48 hrs by sulforhodamine B assay; format: functional; settings: NCI-H460, 48 h; in short: as §1
HT-29 = assay: Growth inhibition of human HT-29 cells after 48 hrs by sulforhodamine B assay; format: functional; settings: HT-29, 48 h; in short: as §1
[7] = Growth inhibition of human HCC2998 cells after 48 hrs by sulforhodamine B assay; format: functional; settings: HCC 2998, 48 h; in short: as §1
OVCAR-8 = assay: Growth inhibition of human OVCAR8 cells after 48 hrs by sulforhodamine B assay; format: functional; settings: OVCAR-8, 48 h
SNB-19 = assay: Growth inhibition of human SNB19 cells after 48 hrs by sulforhodamine B assay; format: functional; settings: SNB-19, 48 h
UACC-257 = assay: Growth inhibition of human UACC257 cells after 48 hrs by sulforhodamine B assay; format: functional; settings: UACC-257, 48 h
[8] = Growth inhibition of human RXF393 cells after 48 hrs by sulforhodamine B assay; format: functional; settings: RXF 393, 48 h
Malme-3M = assay: Growth inhibition of human MALME-3M cells after 48 hrs by sulforhodamine B assay; format: functional; in short: as §1
NCI-H522 = assay: Growth inhibition of human NCI-H522 cells after 48 hrs by sulforhodamine B assay; format: functional; settings: NCI-H522, 48 h; in short: as §1
A498 = assay: Growth inhibition of human A498 cells after 48 hrs by sulforhodamine B assay; format: functional; settings: A498, 48 h; in short: as §1
ACHN = assay: Growth inhibition of human ACHN cells after 48 hrs by sulforhodamine B assay; format: functional; in short: as §1
PC-3 = assay: Growth inhibition of human PC3 cells after 48 hrs by sulforhodamine B assay; format: functional; settings: PC-3, 48 h
MCF7 = assay: Growth inhibition of human MCF7 cells after 48 hrs by sulforhodamine B assay; format: functional; settings: MCF7, 48 h; in short: as §1
SK-MEL-28 = assay: Growth inhibition of human SK-MEL-28 cells after 48 hrs by sulforhodamine B assay; format: functional; settings: SK-MEL-28, 48 h
MDA-MB-435 = assay: Growth inhibition of human MDA-MB-435 cells after 48 hrs by sulforhodamine B assay; format: functional; settings: MDA-MB-435, 48 h; in short: as §1
OVCAR-3 = assay: Growth inhibition of human OVCAR3 cells after 48 hrs by sulforhodamine B assay; format: functional; settings: OVCAR-3, 48 h; in short: as §1
SNB-75 = assay: Growth inhibition of human SNB75 cells after 48 hrs by sulforhodamine B assay; format: functional; settings: SNB-75, 48 h
DU-145 = assay: Growth inhibition of human DU145 cells after 48 hrs by sulforhodamine B assay; format: functional; settings: DU-145, 48 h; in short: as §1
HCT-15 = assay: Growth inhibition of human HCT15 cells after 48 hrs by sulforhodamine B assay; format: functional; settings: HCT-15, 48 h; in short: as §1
CCRF-CEM = assay: Growth inhibition of human CCRF-CEM cells after 48 hrs by sulforhodamine B assay; format: functional; in short: as §1
UACC-62 = assay: Growth inhibition of human UACC62 cells after 48 hrs by sulforhodamine B assay; format: functional; settings: UACC-62, 48 h
SW-620 = assay: Growth inhibition of human SW620 cells after 48 hrs by sulforhodamine B assay; format: functional; settings: SW-620, 48 h
HOP-62 = assay: Growth inhibition of human HOP62 cells after 48 hrs by sulforhodamine B assay; format: functional; settings: HOP-62, 48 h; in short: as §1
[9] = Growth inhibition of human BT549 cells after 48 hrs by sulforhodamine B assay; format: functional; settings: BT-549, 48 h; in short: as §1
UO-31 = assay: Growth inhibition of human UO31 cells after 48 hrs by sulforhodamine B assay; format: functional; settings: UO-31, 48 h
CAKI-1 = assay: Growth inhibition of human CAKI-1 cells after 48 hrs by sulforhodamine B assay; format: functional; settings: CAKI-1, 48 h; in short: as §1
SK-MEL-2 = assay: Growth inhibition of human SK-MEL-2 cells after 48 hrs by sulforhodamine B assay; format: functional; settings: SK-MEL-2, 48 h
TK-10 = assay: Growth inhibition of human TK10 cells after 48 hrs by sulforhodamine B assay; format: functional; settings: TK-10, 48 h
SN12C = assay: Growth inhibition of human SN12C cells after 48 hrs by sulforhodamine B assay; format: functional
[10] = Growth inhibition of human Hs 578T cells after 48 hrs by sulforhodamine B assay; format: functional; in short: as §1
T47D = assay: Growth inhibition of human T47D cells after 48 hrs by sulforhodamine B assay; format: functional
[11] = Growth inhibition of human COLO205 cells after 48 hrs by sulforhodamine B assay; format: functional; settings: COLO 205, 48 h; in short: as §1
KM12 = assay: Growth inhibition of human KM12 cells after 48 hrs by sulforhodamine B assay; format: functional; settings: KM12, 48 h; in short: as §1
[12] = Growth inhibition of human EKVX cells after 48 hrs by sulforhodamine B assay; format: functional; in short: as §1
HL-60(TB) = assay: Growth inhibition of human HL-60(TB) cells after 48 hrs by sulforhodamine B assay; format: functional; settings: HL-60, 48 h
In short: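 NCI 60-cell-line screen, HL-60(TB) included. Compound given at five 10-fold dilutions from 10^-4 to 10^-8 M. Cells exposed for the last 48 h of a 72 h incubation. Growth or viability estimated by sulforhodamine B protein assay. GI50 is the concentration giving 50% growth inhibition. Values outside the tested range are reported as greater or less than the highest or lowest concentration.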

SR = assay: Growth inhibition of human SR cells after 48 hrs by sulforhodamine B assay; format: functional
SK-MEL-5 = assay: Growth inhibition of human SK-MEL-5 cells after 48 hrs by sulforhodamine B assay; format: functional; settings: SK-MEL-5, 48 h
K562 = assay: Growth inhibition of human K562 cells after 48 hrs by sulforhodamine B assay; format: functional; settings: K562, 48 h; in short: as §1

## N#C/C(=C\c1c(-c2ccccc2)[nH]c2ccccc12)C(=O)c1ccccc1
SF-268
  GI50: 5.7 µM
HCT-116
  GI50: 5.3 µM
[1]
  GI50: 7.4 µM
M14
  GI50: 4.8 µM
IGROV-1
  GI50: 2.5 µM
MDA-MB-468
  GI50: 5.6 µM
NCI-H226
  GI50: 6.8 µM
[2]
  GI50: 6 µM
[3]
  GI50: 4.5 µM
A549
  GI50: 7.6 µM
NCI-H23
  GI50: 16 µM
[4]
  GI50: 2.4 µM
MDA-MB-231
  GI50: 13.2 µM
[5]
  GI50: 3 µM
786-0
  GI50: 16.5 µM
NCI-H322M
  GI50: 3.8 µM
U-251
  GI50: 4.7 µM
SK-OV-3
  GI50: 15.2 µM
[6]
  GI50: 3.1 µM
OVCAR-4
  GI50: 65.3 µM
MT4
  EC50: 0.5 µM
NCI-H460
  GI50: 4.5 µM
HT-29
  GI50: 3.4 µM
[7]
  GI50: 14.5 µM
OVCAR-8
  GI50: 2.2 µM
SNB-19
  GI50: 16.8 µM
UACC-257
  GI50: 10.9 µM
[8]
  GI50: 9.6 µM
Malme-3M
  GI50: 12.3 µM
NCI-H522
  GI50: 4 µM
A498
  GI50: 15.3 µM
ACHN
  GI50: 7.2 µM
PC-3
  GI50: 3.5 µM
MCF7
  GI50: 4 µM
SK-MEL-28
  GI50: 12 µM
MDA-MB-435
  GI50: 0.37 µM
OVCAR-3
  GI50: 2.4 µM
SNB-75
  GI50: 3.2 µM
DU-145
  GI50: 5.2 µM
HCT-15
  GI50: 3.5 µM
CCRF-CEM
  GI50: 7.3 µM
UACC-62
  GI50: 3.6 µM
SW-620
  GI50: 3 µM
HOP-62
  GI50: 16.3 µM
[9]
  GI50: 3 µM
UO-31
  GI50: 30.5 µM
CAKI-1
  GI50: 2.5 µM
SK-MEL-2
  GI50: 35.2 µM
TK-10
  GI50: 11.1 µM
SN12C
  GI50: 5.7 µM
[10]
  GI50: 6.3 µM
T47D
  GI50: 5.3 µM
[11]
  GI50: 5 µM
KM12
  GI50: 2 µM
[12]
  GI50: 10 µM

## O=C(/C(=C\c1c(-c2ccccc2)[nH]c2ccccc12)S(=O)(=O)c1ccccc1)c1ccccc1
HCT-116
  GI50: 4.9 µM
[1]
  GI50: 74.7 µM
M14
  GI50: 15.6 µM
MDA-MB-468
  GI50: 4.2 µM
[3]
  GI50: 5 µM
A549
  GI50: 35 µM
NCI-H23
  GI50: 9.6 µM
[4]
  GI50: 7.6 µM
[5]
  GI50: 3.5 µM
U-251
  GI50: 8.6 µM
SK-OV-3
  GI50: 7.6 µM
OVCAR-4
  GI50: 6.6 µM
MT4
  EC50: 3 µM
NCI-H460
  GI50: 5.9 µM
[8]
  GI50: 97.1 µM
HL-60(TB)
  GI50: 5 µM
NCI-H522
  GI50: 91.8 µM
ACHN
  GI50: 6.7 µM
PC-3
  GI50: 5 µM
MCF7
  GI50: 5 µM
MDA-MB-435
  GI50: 3.9 µM
SNB-75
  GI50: 10.1 µM
SR
  GI50: 9.9 µM
SK-MEL-5
  GI50: 9 µM
UACC-62
  GI50: 9 µM
CAKI-1
  GI50: 3.1 µM
[10]
  GI50: 39.5 µM
T47D
  GI50: 3.4 µM
K562
  GI50: 6.5 µM
[11]
  GI50: 7.8 µM
KM12
  GI50: 5.1 µM
[12]
  GI50: 4.6 µM
